For orientation: IC50 means the point on the concentration scale where inhibition reaches its midpoint. A high value points to lower potency. In general, logD refers to the decadic logarithm of the distribution of all forms, ionised or not, between an organic phase and buffer at a given pH.

Each structure is given as a SMILES string.

Among the data in ChEMBL document CHEMBL1138348, “A p-[18F]fluoroethoxyphenyl bicyclic nucleoside analogue as a potential positron emission tomography imaging agent for varicella-zoster virus thymidine kinase gene expression” (J Med Chem, 2007) are IC50, Drug uptake and logD values, retold here.

Data set [1] is described as follows: Inhibition of HSV1 thymidine kinase. On the set-up: species or system Human alphaherpesvirus 1. The procedure, abridged:
(§1)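 Purified recombinant VZV TK (7.75 ng), HSV-1 TK (226 ng) or human cytosolic TK-1 (455 ng) in 50 mM Tris-HCl pH 8.0, 2.5 mM MgCl2, 10 mM DTT, 2.5 mM ATP, 1 mg/mL BSA, 10 mM NaF, with 1 µM final [CH3-3H]dThd substrate. Incubated 30 min at 37 °C with varied compound concentrations; the reaction was linear over this time. Product bound on DE-81 filters, washed, and counted by liquid scintillation. Result reported as IC50.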

Data set [2] in a line: Inhibition of Varicella zoster virus thymidine kinase. Further details: species or system Human alphaherpesvirus 3. Summed up: as §1
For data set [3], the target named is T1, Thymidine kinase, cytosolic (Homo sapiens, UniProt P04183).
T1 sequence (P04183 whole entry): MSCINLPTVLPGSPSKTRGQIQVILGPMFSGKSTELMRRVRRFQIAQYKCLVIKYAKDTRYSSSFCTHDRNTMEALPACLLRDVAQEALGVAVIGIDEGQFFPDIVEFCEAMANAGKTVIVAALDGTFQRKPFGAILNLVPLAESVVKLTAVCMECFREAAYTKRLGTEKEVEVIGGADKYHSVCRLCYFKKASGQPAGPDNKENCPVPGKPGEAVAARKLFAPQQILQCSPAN
The data set is described as follows: Inhibition of human cytosolic thymidine kinase 1. The procedure, abridged:
as §1

Data set [4] is filed under the species Mus musculus. Description: Biodistribution in NMRI mouse urine assessed as radioactivity after 60 mins. In kind it is ADME, organism-based. Conditions: in vivo, 1 h. The procedure, abridged: (§2)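 Male NMRI mice (37–43 g) given 0.1 mL HPLC-purified tracer (diluted in water for injection, EtOH <5%; 37 MBq/mL for 11C tracer, 3.7 MBq/mL for 18F tracer) via tail vein under ketamine/xylazine ip anaesthesia. Decapitation at 2 or 60 min, n=3 per time point. Organs dissected, weighed, gamma counted. Results given as %ID (cpm organ/total cpm recovered) or SUV. Blood mass taken as 7% of body mass. Mean ± SD.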

Data set [5] has as its system Kidney. The data set is described as follows: Biodistribution in NMRI mouse kidney assessed as radioactivity after 2 mins. In kind it is ADME, organism-based. Particulars: in vivo. Summed up: as §2
Data set [6] relates to Heart. The data set is described as follows: Biodistribution in NMRI mouse heart assessed as radioactivity after 2 mins. The format is ADME, organism-based. Particulars: in vivo. The procedure, abridged:
as §2

The species entered for data set [7] is Mus musculus. The data set is described as follows: Biodistribution in NMRI mouse carcass assessed as radioactivity after 60 mins. Particulars: in vivo, 1 h. The format is ADME, organism-based. Summed up: as §2
For data set [8], the species on record is Mus musculus. Description: Biodistribution in NMRI mouse carcass assessed as radioactivity after 2 mins. In kind it is ADME, organism-based. Particulars: in vivo. The procedure, abridged: as §2
Data set [9] deals with Lung. Description: Biodistribution in NMRI mouse lungs assessed as radioactivity after 60 mins. Conditions: in vivo, 1 h. In kind it is ADME, organism-based. Summed up:
as §2

The test system of data set [10] is Stomach. The data set is described as follows: Biodistribution in NMRI mouse stomach assessed as radioactivity after 2 mins. The format is ADME, organism-based. Particulars: in vivo. The procedure, abridged: as §2
The test system of data set [11] is Kidney. The data set is described as follows: Biodistribution in NMRI mouse kidney assessed as radioactivity after 60 mins. In kind it is ADME, organism-based. Particulars: in vivo, 1 h. The procedure, abridged:
as §2

Data set [12] relates to Heart. Description: Biodistribution in NMRI mouse heart assessed as radioactivity after 60 mins. The format is ADME, organism-based. Particulars: in vivo, 1 h. The procedure, abridged:
as §2

The species entered for data set [13] is Mus musculus. The data set is described as follows: Biodistribution in NMRI mouse spleen + pancreas assessed as radioactivity after 2 mins. The format is ADME, organism-based. Particulars: in vivo. Summed up:
as §2

For data set [14], the system named is Liver. The data set is described as follows: Biodistribution in NMRI mouse liver assessed as radioactivity after 60 mins. In kind it is ADME, organism-based. Particulars: in vivo, 1 h. The procedure, abridged: as §2
Data set [15] is described as follows: Drug uptake in LV-VZVTK-IP transduced 293T cells assessed as radioactivity at 1.1 MBq after 0.5 hrs. In kind it is ADME, cell-based. Conditions: human, hek-293t. Summed up: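 293T cells stably transduced with lentivirus carrying VZV-tk-IRES-pac (kept in 1 µg/mL puromycin), alongside untransduced control 293T cells. Plated in triplicate at 200 000 cells/well. After 24 h, fresh medium with HPLC-purified tracer added: 1.1 MBq (11C tracer, 0.5 h) or 185 kBq (18F tracer, 3 h), 37 °C. Cells washed with ice-cold PBS and lysed. Gamma counting. Uptake given as % of total radioactivity per mg protein (Bio-Rad assay).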

Data set [16] deals with Liver. Description: Biodistribution in NMRI mouse liver assessed as radioactivity after 2 mins. The format is ADME, organism-based. Conditions: in vivo. The procedure, abridged: as §2
Data set [17] has as its system Intestine. The data set is described as follows: Biodistribution in NMRI mouse intestine assessed as radioactivity after 60 mins. In kind it is ADME, organism-based. Particulars: in vivo, 1 h. Summed up: as §2
The test system of data set [18] is Blood. Description: Biodistribution in NMRI mouse blood assessed as radioactivity after 2 mins. The format is ADME, organism-based. Particulars: in vivo. The procedure, abridged: as §2
The subject of data set [19] is Intestine. The data set is described as follows: Biodistribution in NMRI mouse intestine assessed as radioactivity after 2 mins. The format is ADME, organism-based. Conditions: in vivo. The procedure, abridged: as §2
The test system of data set [20] is Stomach. The data set is described as follows: Biodistribution in NMRI mouse stomach assessed as radioactivity after 60 mins. In kind it is ADME, organism-based. Conditions: in vivo, 1 h. Summed up: as §2
The species entered for data set [21] is Mus musculus. Description: Biodistribution in NMRI mouse urine assessed as radioactivity after 2 mins. The format is ADME, organism-based. Conditions: in vivo. Summed up:
as §2

For data set [22], the species on record is Mus musculus. Description: Biodistribution in NMRI mouse spleen + pancreas assessed as radioactivity after 60 mins. Conditions: in vivo, 1 h. The format is ADME, organism-based. Summed up: as §2
The subject of data set [23] is Lung. Description: Biodistribution in NMRI mouse lungs assessed as radioactivity after 2 mins. The format is ADME, organism-based. Conditions: in vivo. Summed up:
as §2

Data set [24] concerns Blood. The data set is described as follows: Biodistribution in NMRI mouse blood assessed as radioactivity after 60 mins. Particulars: in vivo, 1 h. In kind it is ADME, organism-based. The procedure, abridged:
as §2

In data set [25] the test system is Brain. Description: Biodistribution in NMRI mouse brain assessed as radioactivity after 60 mins. In kind it is ADME, organism-based. Particulars: in vivo, 1 h. Summed up: as §2
Data set [26] in a line: Partition coefficient, log P in 1-octanol and phosphate buffer at pH 7.4. The format is physicochemical. Conditions: 1-octanol/phosphate buffer. The procedure, abridged:
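HPLC-isolated tracer (about 550 kBq 11C or 185 kBq 18F) partitioned between 1-octanol and 0.025 M phosphate buffer pH 7.4 (2 mL each). Vortexed 2 min at room temperature, centrifuged 1837 g for 5 min. Aliquots of both phases weighed and gamma counted. P calculated as the cpm/mL ratio after density correction; n=6.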

In data set [27] the test system is Brain. Description: Biodistribution in NMRI mouse brain assessed as radioactivity after 2 mins. The format is ADME, organism-based. Particulars: in vivo. The procedure, abridged: as §2

Consider `O=c1nc2oc(-c3cccc(OCCCCCCF)c3)cc2cn1[C@H]1C[C@H](O)[C@@H](CO)O1`, for which the IC50 in data set [1], in data set [2] and in data set [3] was over 500 µM each time.
`[11CH3]Oc1ccc(-c2cc3cn([C@H]4C[C@H](O)[C@@H](CO)O4)c(=O)nc3o2)cc1`: the Drug uptake in the data set listed under Mus musculus [4] is listed as 34.3 %ID; in the data set with Kidney [5], 22.9 %ID; in the data set with Heart [6] it was 0.5 %ID; in the data set listed under Mus musculus [7], 5.8 %ID; in the data set filed under Mus musculus [8], 29.5 %ID; with Lung [9] it was 0.1 %ID. Besides, the Drug uptake in the data set with Stomach [10] is 1.2 %ID; with Kidney [11], 1.4 %ID; in the data set with Heart [12], 0 %ID; in the data set filed under Mus musculus [13], 1.5 %ID; with Liver [14], 9.9 %ID; in [15], 28.8 %ID. Besides, the Drug uptake is 20.3 %ID in the data set on Liver [16]; 46.7 %ID in the data set on Intestine [17]; 7.1 %ID in the data set with Blood [18]; 16.8 %ID in the data set with Intestine [19]; 1 %ID in the data set with Stomach [20]; 1.4 %ID in the data set filed under Mus musculus [21]. Further, the Drug uptake in the data set listed under Mus musculus [22] is listed as 0.4 %ID; in the data set on Lung [23], 1.2 %ID; in the data set with Blood [24], 0.6 %ID; in the data set with Brain [25], 0 %ID; in the data set with Brain [27] it was 0 %ID. Further, in data set [26], the logD is 1.3.
